Results on eight compounds are retold here after ChEMBL document CHEMBL1129953, “Heteroaromatic analogs of 1-[2-(diphenylmethoxy)ethyl]- and 1-[2-[bis(4-fluorophenyl)methoxy]ethyl]-4-(3-phenylpropyl)piperazines (GBR 12935 and GBR 12909) as high-affinity dopamine reuptake inhibitors” (J Med Chem, 1997).

Experiment [1] addresses Sodium-dependent dopamine transporter (Rattus norvegicus) (UniProt P23977). Briefly: Ratio of reuptake inhibition on DA with respect to binding affinity of DA. Type of experiment: functional.
Experiment [2] addresses T1, Monoamine transporters; serotonin & dopamine (Rattus norvegicus) (UniProt P31652+P23977). Briefly: Ratio of reuptake inhibition of 5-HT with respect to DA. Type of experiment: functional.
The target of experiment [3] is T2, Sodium-dependent dopamine transporter (Rattus norvegicus, UniProt P23977). Briefly: Binding affinity was determined at the dopamine transporter labeled with radioligand [125 I] RTI-55. In short, it runs like this:
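Incubated in triplicate 18–24 h at 4 °C to equilibrium. Filtered over PEI-presoaked GF/B filters. Eight-point inhibition curves spanning 90% to 10% of control. IC50 reported.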

The target in experiment [4] is T1, Monoamine transporters; serotonin & dopamine (Rattus norvegicus). Briefly: Ratio of binding affinity on SERT with respect to DA. It is filed as protein assay.
Experiment [5] deals with T2, Sodium-dependent dopamine transporter. Briefly: Reuptake inhibition at the dopamine transporter labeled with radioligand [3H]dopamine on synaptosomes obtained from rat caudate. It is filed as functional, subcellular, Brain. In short, it runs like this:
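Rat caudate synaptosomes (10% sucrose homogenate, 1000g supernatant). [3H]DA at 5 nM final in Krebs-phosphate buffer pH 7.4 with ascorbic acid and 50 μM pargyline. Incubated 15 min at 25 °C. Nonspecific uptake defined with 1 μM GBR 12909. Filtered over GF/B filters and counted. IC50 reported.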

Experiment [6] concerns the target T3, Sodium-dependent serotonin transporter (Rattus norvegicus, UniProt P31652). Briefly: Binding affinity was determined at the Serotonin transporter labeled with radioligand [125 I] RTI-55. In short, it runs like this:
(§1)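 Triplicate incubation 18–24 h at 4 °C, then filtration over PEI-presoaked GF/B filters. Eight-point inhibition curves (90–10% of control) give the IC50.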

Experiment [7] has as its target T2, Sodium-dependent dopamine transporter. Briefly: Binding affinity at the dopamine transporter using [125I]RTI-55 in rat caudate membranes. It is filed as cell membranes. In short, it runs like this:
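[125I]RTI-55 at 0.01 nM (SA 2200 Ci/mmol). […] Incubated in triplicate 18–24 h at 4 °C to equilibrium. Filtered over PEI-presoaked GF/B filters. Eight-point inhibition curves spanning 90% to 10% of control. IC50 reported.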

For experiment [8] the target is unchanged. Briefly: Reuptake inhibition was determined at the dopamine transporter labeled with radioligand [3H]dopamine in nonstandard conditions on brain membranes obtained from rat. Type of experiment: functional, Membrane. In short, it runs like this:
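Synaptosomes preincubated with drug 60 min at 25 °C in Krebs-phosphate buffer with 1 mg/mL BSA. 5 nM [3H]DA then added for 20 min at 25 °C. Nonspecific uptake defined with 1 μM GBR 12909. Stopped by filtration. Mean ± SD of three independent experiments.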

Experiment [9] shares this target. Briefly: Binding affinity was determined at the dopamine transporter labeled with radioligand [125 I] RTI-55 in nonstandard conditions. The method, boiled down: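 Run on rat caudate synaptosomes in Krebs-phosphate buffer with 1 mg/mL BSA. Drug preincubated 60 min at 25 °C, then 10 pM [125I]RTI-55 added for 20 min at 25 °C. Filtered over PEI-presoaked GF/B filters. Nonspecific binding defined with 1 μM GBR 12909. Mean ± SD of three independent experiments.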

For experiment [10], the target named is T3, Sodium-dependent serotonin transporter. Briefly: Binding affinity at the serotonin transporter using [125I]RTI-55 in rat caudate membranes. It is filed as cell membranes. The method, boiled down:
as §1

A short description of experiment [11]: Sigma receptor binding was determined by labeling with radioligand [3H](+)-pentazocine on frozen membranes obtained from frozen guinea pig brain.

T2 sequence (P23977 whole entry): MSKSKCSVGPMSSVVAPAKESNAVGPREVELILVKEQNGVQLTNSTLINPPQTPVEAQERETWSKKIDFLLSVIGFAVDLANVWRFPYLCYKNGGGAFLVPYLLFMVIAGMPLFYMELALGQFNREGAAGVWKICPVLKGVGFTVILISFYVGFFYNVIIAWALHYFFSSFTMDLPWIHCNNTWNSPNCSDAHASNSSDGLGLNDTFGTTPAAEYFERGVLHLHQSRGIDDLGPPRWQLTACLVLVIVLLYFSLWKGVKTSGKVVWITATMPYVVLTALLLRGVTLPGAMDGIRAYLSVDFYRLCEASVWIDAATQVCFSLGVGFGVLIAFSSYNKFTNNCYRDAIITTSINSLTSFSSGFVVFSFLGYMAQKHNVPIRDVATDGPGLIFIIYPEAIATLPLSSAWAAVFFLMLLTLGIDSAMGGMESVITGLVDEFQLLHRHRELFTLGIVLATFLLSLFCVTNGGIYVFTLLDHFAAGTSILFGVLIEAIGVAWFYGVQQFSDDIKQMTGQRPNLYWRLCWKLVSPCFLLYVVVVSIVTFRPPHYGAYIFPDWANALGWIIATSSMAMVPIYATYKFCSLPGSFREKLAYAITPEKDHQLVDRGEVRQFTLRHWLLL
Chain of Sodium-dependent dopamine transporter (Rattus norvegicus) (P23977 whole entry): as above
T1 sequence (P23977 whole entry, looked up): as the sequence (P23977 whole entry) above
T1 sequence (P31652 whole entry, looked up): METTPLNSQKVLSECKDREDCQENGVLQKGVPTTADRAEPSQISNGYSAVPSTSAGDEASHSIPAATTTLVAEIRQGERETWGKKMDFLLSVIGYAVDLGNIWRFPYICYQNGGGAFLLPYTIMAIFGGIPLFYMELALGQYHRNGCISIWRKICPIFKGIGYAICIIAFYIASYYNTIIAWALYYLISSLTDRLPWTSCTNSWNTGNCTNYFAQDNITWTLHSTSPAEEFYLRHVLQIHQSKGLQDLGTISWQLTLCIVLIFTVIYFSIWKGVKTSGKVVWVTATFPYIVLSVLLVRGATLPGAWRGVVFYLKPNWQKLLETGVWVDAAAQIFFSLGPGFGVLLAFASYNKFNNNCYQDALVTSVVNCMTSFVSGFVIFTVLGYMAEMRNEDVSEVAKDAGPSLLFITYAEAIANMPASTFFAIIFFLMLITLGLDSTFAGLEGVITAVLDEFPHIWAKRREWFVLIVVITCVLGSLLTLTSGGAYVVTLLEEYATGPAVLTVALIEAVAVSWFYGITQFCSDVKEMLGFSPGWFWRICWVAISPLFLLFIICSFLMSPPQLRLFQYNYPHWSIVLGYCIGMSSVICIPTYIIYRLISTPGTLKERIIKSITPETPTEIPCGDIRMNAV
T3 sequence (P31652 whole entry): as the sequence (P31652 whole entry, looked up) above

Regarding `Fc1ccc(C(OCCN2CCN(CCCc3cccnc3)CC2)c2ccc(F)cc2)cc1`, the Ratio in [1] turned out to be 1.3; in [2], 321; in experiment [4] it was 175. Also, the IC50 in [3] is 16 nM; in experiment [5], 20 nM; in experiment [6], 2800 nM.
On to `Fc1ccc(C(OCCN2CCN(C/C=C/c3cccnc3)CC2)c2ccc(F)cc2)cc1`, for which the Ratio in experiment [1] came out at 1.1; in experiment [2], 46; in experiment [4] it was 25. For the same compound, the IC50 in experiment [3] worked out at 13.6 nM; in [5], 14.5 nM; in experiment [6], 334 nM.
For `c1ccc(C(OCCN2CCN(Cc3cc4ccccc4o3)CC2)c2ccccc2)cc1`, the Ratio was 1.3 in experiment [1], 136 in experiment [2] and 110 in experiment [4]. Moreover, the IC50 in [7] is 17 nM; in [8] it was 31 nM; in experiment [9], 43.6 nM; in experiment [5], 22 nM; in experiment [10], 1890 nM.
Consider `Fc1ccc(C(OCCN2CCN(Cc3cc4ccccc4[nH]3)CC2)c2ccc(F)cc2)cc1`, for which the Ratio in [1] is 18.6; in [2], 39; in experiment [4] it was 163. The IC50 in [7] is 0.7 nM; in experiment [8] it was 1.86 nM; in experiment [9], 2.94 nM; in experiment [5] it was 13 nM; in [10], 119 nM.
For the compound `c1ccc(CCCN2CCN(CCOC(c3ccccc3)c3ccccc3)CC2)cc1`, the IC50 in [11] stood at 17 nM. This counts as double-digit nanomolar.
On to `c1ccc(C(OCCN2CCN(Cc3cc4ccccc4[nH]3)CC2)c2ccccc2)cc1`, for which the values for the Ratio in experiment [1], in [2] and in [4] were 8, 241 and 619, respectively. Further, the IC50 in [7] turned out to be 1.1 nM; in experiment [8], 2.62 nM; in experiment [9], 2.19 nM; in experiment [5] it was 8.8 nM; in [10], 668 nM.
Turning to `Fc1ccc(C(OCCN2CCN(Cc3cc4ccccc4o3)CC2)c2ccc(F)cc2)cc1`, the Ratio in experiment [1] is 2.9; in [2] it was 41; in experiment [4] it was 45. The IC50 in experiment [7] is 6.4 nM; in [8], 12.3 nM; in experiment [9], 17.8 nM; in experiment [5], 18.6 nM; in experiment [10], 286 nM.
Consider `Fc1ccc(C(OCCN2CCN(CCCc3ccco3)CC2)c2ccc(F)cc2)cc1`, for which the values for the Ratio in experiment [1], in experiment [2] and in [4] were 1.3, 52 and 35, respectively. Also, the IC50 in experiment [3] was 5.9 nM; in experiment [5] it was 7.9 nM; in [6], 204 nM.
